In paper PMC11974842 (bioRxiv, 2025):

B2: ScCia1, strep-tagged bait (natural protein)
chain: MASINLIKSLKLYKEKIWSFDFSQGILATGSTDRKIKLVSVKYDDFTLIDVLDETAHKKAIRSVAWRPHTSLLAAGSFDSTVSIWAKEESADRTFEMDLLAIIEGHENEVKGVAWSNDGYYLATCSRDKSVWIWETDESGEEYECISVLQEHSQDVKHVIWHPSEALLASSSYDDTVRIWKDYDDDWECVAVLNGHEGTVWSSDFDKTEGVFRLCSGSDDSTVRVWKYMGDDEDDQQEWVCEAILPDVHKRQVYNVAWGFNGLIASVGADGVLAVYEEVDGEWKVFAKRALCHGVYEINVVKWLELNGKTILATGGDDGIVNFWSLEKAA

Key:
[1] = biological target: ScCia2 (Saccharomyces cerevisiae); experiment: MST
[2] = biological target: FITC-4mer probe (last 4 residues of ScLeu1) (Saccharomyces cerevisiae) (UniProt P07264); experiment: fluorescence polarisation
[3] = biological target: B2; experiment: pull-down
ScNar1 = biological target: T1, ScNar1 (Saccharomyces cerevisiae, UniProt P23503 1-491); experiment: pull-down
T1 sequence: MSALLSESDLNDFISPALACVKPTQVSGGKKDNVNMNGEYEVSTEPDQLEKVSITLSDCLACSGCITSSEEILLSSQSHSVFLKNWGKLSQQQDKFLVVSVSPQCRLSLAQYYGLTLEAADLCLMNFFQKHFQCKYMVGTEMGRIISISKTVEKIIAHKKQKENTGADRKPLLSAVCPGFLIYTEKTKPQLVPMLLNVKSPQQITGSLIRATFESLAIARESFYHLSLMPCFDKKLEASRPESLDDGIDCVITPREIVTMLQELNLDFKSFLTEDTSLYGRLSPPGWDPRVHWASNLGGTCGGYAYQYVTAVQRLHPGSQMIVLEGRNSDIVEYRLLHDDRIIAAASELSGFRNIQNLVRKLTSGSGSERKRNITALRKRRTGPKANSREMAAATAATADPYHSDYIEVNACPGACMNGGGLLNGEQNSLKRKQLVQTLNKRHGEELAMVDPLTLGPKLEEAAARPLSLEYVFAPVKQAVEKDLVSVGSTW

full-length Nar1 = experiment: Affinity copurification of CTC with ScCia1 variants and full-length Nar1; assay type: binding, Saccharomyces cerevisiae; conditions: ScCia1 variants incorporated into the CTC
SPCNar1 = experiment: Affinity copurification of ScCia1 variants with SPCNar1; assay type: binding, Saccharomyces cerevisiae; conditions: ScCia1 variants with Met18 and strep-tagged Cia2 bait, western blot
ScCTC-Leu1 complex = experiment: Competition of Nar1 with Leu1 for the CTC; assay type: binding, Saccharomyces cerevisiae; conditions: Nar1 0.25-1.0 molar equivalents relative to Leu1; streptactin eluate, SDS-PAGE
[4] = system: ScCTC (Cia1, Cia2, Met18); experiment: Affinity copurification with ScCTC; assay type: binding, Saccharomyces cerevisiae; conditions: streptactin eluate, strep-tagged Cia2 bait, SDS-PAGE / western blot
How it was run: (§1)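 Nar1 is the prey. Strep-tagged bait is either single CTC subunits (Cia1 alone) or combinations (Cia1-Cia2, or full Cia1-Cia2-Met18 complex). Eluates are analysed by SDS-PAGE and western blot for copurifying Nar1. Uncropped gels, including input samples and controls, accompany the analysis.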

ScCia1 = experiment: Affinity copurification with ScCia1; assay type: binding, Saccharomyces cerevisiae; conditions: streptactin eluate, SDS-PAGE / western blot
How it was run: as §1

ScCia1-Cia2 = experiment: Affinity copurification with ScCia1-Cia2; assay type: binding, Saccharomyces cerevisiae; conditions: streptactin eluate, SDS-PAGE / western blot
How it was run: as §1

For “ScCia1 Y254A (from UniProt Q05583 1-330) (natural protein)”, the fold increase in KD against wild-type Cia1 [1] was > 10 fold.

“ScCia1-Cia2 complex (from UniProt Q05583 1-330)” showed a Kd [2] of 86 µM.

In the case of CtCia1-Cia2 complex, the Kd [2] is reported as 25 µM.

Work on “HsCia1-Cia2a complex (from UniProt O76071 1-339; Q9H5X1 1-160)” yielded a Kd [2] of 48 µM.

B1: SPCNar1 (SUMO peptide carrier with Nar1 residues 482-491) (domain or fragment)
chain: KDLVSVGSTW
B1: binds [3].

B2: binds (ScNar1).

B3: R127E (protein, UniProt Q05583 1-330, looked up, variant R127E)
Cytosolic iron-sulfur protein …: MASINLIKSLKLYKEKIWSFDFSQGILATGSTDRKIKLVSVKYDDFTLIDVLDETAHKKAIRSVAWRPHTSLLAAGSFDSTVSIWAKEESADRTFEMDLLAIIEGHENEVKGVAWSNDGYYLATCSEDKSVWIWETDESGEEYECISVLQEHSQDVKHVIWHPSEALLASSSYDDTVRIWKDYDDDWECVAVLNGHEGTVWSSDFDKTEGVFRLCSGSDDSTVRVWKYMGDDEDDQQEWVCEAILPDVHKRQVYNVAWGFNGLIASVGADGVLAVYEEVDGEWKVFAKRALCHGVYEINVVKWLELNGKTILATGGDDGIVNFWSLEKAA
In the case of B3, the “interaction with full-length Nar1” value (full-length Nar1) is reported as “none of the Cia1 variants tested, including the charge swapped R127E variant, completely blocked interaction”.

B4: R127ACia1: ScCia1 variant (protein)
chain: MASINLIKSLKLYKEKIWSFDFSQGILATGSTDRKIKLVSVKYDDFTLIDVLDETAHKKAIRSVAWRPHTSLLAAGSFDSTVSIWAKEESADRTFEMDLLAIIEGHENEVKGVAWSNDGYYLATCSADKSVWIWETDESGEEYECISVLQEHSQDVKHVIWHPSEALLASSSYDDTVRIWKDYDDDWECVAVLNGHEGTVWSSDFDKTEGVFRLCSGSDDSTVRVWKYMGDDEDDQQEWVCEAILPDVHKRQVYNVAWGFNGLIASVGADGVLAVYEEVDGEWKVFAKRALCHGVYEINVVKWLELNGKTILATGGDDGIVNFWSLEKAA
modifications: left off: His6, N-terminal, state not stated
With B4 the “interaction with SPCNar1” value (SPCNar1) was “diminished the amount”.

B5: Nar1: full-length S. cerevisiae Nar1 with N-terminal His6-SUMO tag (protein)
chain: MSALLSESDLNDFISPALACVKPTQVSGGKKDNVNMNGEYEVSTEPDQLEKVSITLSDCLACSGCITSSEEILLSSQSHSVFLKNWGKLSQQQDKFLVVSVSPQCRLSLAQYYGLTLEAADLCLMNFFQKHFQCKYMVGTEMGRIISISKTVEKIIAHKKQKENTGADRKPLLSAVCPGFLIYTEKTKPQLVPMLLNVKSPQQITGSLIRATFESLAIARESFYHLSLMPCFDKKLEASRPESLDDGIDCVITPREIVTMLQELNLDFKSFLTEDTSLYGRLSPPGWDPRVHWASNLGGTCGGYAYQYVTAVQRLHPGSQMIVLEGRNSDIVEYRLLHDDRIIAAASELSGFRNIQNLVRKLTSGSGSERKRNITALRKRRTGPKANSREMAAATAATADPYHSDYIEVNACPGACMNGGGLLNGEQNSLKRKQLVQTLNKRHGEELAMVDPLTLGPKLEEAAARPLSLEYVFAPVKQAVEKDLVSVGSTW
With B5 the “competition with Leu1 for binding to the CTC” value (ScCTC-Leu1 complex) was “the interaction of Nar1 and Leu1 with the CTC is mutually exclusive”, the “copurification with the CTC” value [4] was “Nar1 eluting with Cia1, Cia1-Cia2, and the full CTC” and the “copurification with Cia1” value (ScCia1) was “Nar1 eluting with Cia1, Cia1-Cia2, and the full CTC”. The “copurification with Cia1-Cia2” value (ScCia1-Cia2) was “Nar1 eluting with Cia1, Cia1-Cia2, and the full CTC”.

B6: Nar1 TCR-peptide variant: ScNar1 with C-terminal Trp substituted with Ala (protein)
chain: MSALLSESDLNDFISPALACVKPTQVSGGKKDNVNMNGEYEVSTEPDQLEKVSITLSDCLACSGCITSSEEILLSSQSHSVFLKNWGKLSQQQDKFLVVSVSPQCRLSLAQYYGLTLEAADLCLMNFFQKHFQCKYMVGTEMGRIISISKTVEKIIAHKKQKENTGADRKPLLSAVCPGFLIYTEKTKPQLVPMLLNVKSPQQITGSLIRATFESLAIARESFYHLSLMPCFDKKLEASRPESLDDGIDCVITPREIVTMLQELNLDFKSFLTEDTSLYGRLSPPGWDPRVHWASNLGGTCGGYAYQYVTAVQRLHPGSQMIVLEGRNSDIVEYRLLHDDRIIAAASELSGFRNIQNLVRKLTSGSGSERKRNITALRKRRTGPKANSREMAAATAATADPYHSDYIEVNACPGACMNGGGLLNGEQNSLKRKQLVQTLNKRHGEELAMVDPLTLGPKLEEAAARPLSLEYVFAPVKQAVEKDLVSVGSTA
With B6 the “copurification with the CTC” value [4] was “less Nar1 TCR-peptide variant was found in the eluate”.

B7: Leu1: S. cerevisiae Leu1 with N-terminal His6-TEV tag (protein)
chain: MVYTPSKGPRTLYDKVFDAHVVHQDENGSFLLYIDRHLVHEVTSPQAFEGLENAGRKVRRVDCTLATVDHNIPTESRKNFKSLDTFIKQTDSRLQVKTLENNVKQFGVPYFGMSDARQGIVHTIGPEEGFTLPGTTVVCGDSHTSTHGAFGSLAFGIGTSEVEHVLATQTIIQAKSKNMRITVNGKLSPGITSKDLILYIIGLIGTAGGTGCVIEFAGEAIEALSMEARMSMCNMAIEAGARAGMIKPDETTFQYTKGRPLAPKGAEWEKAVAYWKTLKTDEGAKFDHEINIEAVDVIPTITWGTSPQDALPITGSVPDPKNVTDPIKKSGMERALAYMGLEPNTPLKSIKVDKVFIGSCTNGRIEDLRSAAAVVRGQKLASNIKLAMVVPGSGLVKKQAEAEGLDKIFQEAGFEWREAGCSICLGMNPDILDAYERCASTSNRNFEGRQGALSRTHLMSPAMAAAAGIAGHFVDIREFEYKDQDQSSPKVEVTSEDEKELESAAYDHAEPVQPEDAPQDIANDELKDIPVKSDDTPAKPSSSGMKPFLTLEGISAPLDKANVDTDAIIPKQFLKTIKRTGLKKGLFYEWRFRKDDQGKDQETDFVLNVEPWREAEILVVTGDNFGCGSSREHAPWALKDFGIKSIIAPSYGDIFYNNSFKNGLLPIRLDQQIIIDKLIPIANKGGKLCVDLPNQKILDSDGNVLVDHFEIEPFRKHCLVNGLDDIGITLQKEEYISRYEALRREKYSFLEGGSKLLKFDNVPKRKAVTTTFDKVHQDW
With B7 the “copurification with the CTC” value [4] was “requires its C-terminal Trp to interact with the CTC in vitro”.
